Measured values of several laboratories.
Protocols differ between the studies behind these lines.

Structure (SMILES)	tested on	assay	system	conditions	measurement	result
O=C1C(O)=C([C@H]2CC[C@H](c3ccc(Cl)cc3)CC2)C(=O)c2ccccc21	Plasmodium falciparum	parasite growth	3D7	blood stage	EC50	1.6 nM
CC(=O)Nc1cccc(-n2c(=O)n(C3CC3)c(=O)c3c(Nc4ccc(I)cc4F)n(C)c(=O)c(C)c32)c1	SW1417	cell growth or viability, resazurin	–	1.56 nM, 72 h	viability	80.5%
CS(=O)(=O)c1ccc2c(c1)C(=O)CCc1ccccc1C(=O)N2	L6	cell growth or viability	–	–	IC50	> 300000 nM
CCn1cc(-c2ccccn2)c(=O)c2cc(F)c(N3CCC(C)CC3)cc21	Plasmodium falciparum	parasite growth	3D7	72 h, blood stage	EC50	> 10000 nM
CN1CCN(S(=O)(=O)c2ccc(-c3ccc4c(Nc5ccc(Cl)cn5)ccnc4c3)cc2)CC1	Plasmodium falciparum	parasite growth	D6	drug-resistant strain, blood stage	EC50	250 nM
CCn1cc(-c2nc(C)no2)c(=O)c2cc(F)c(N3CCC(C)CC3)cc21	Plasmodium falciparum	parasite growth	3D7	72 h, blood stage	EC50	19 nM
O=C1Nc2ccccc2C(=O)CCc2ccccc21	L6	cell growth or viability	–	–	IC50	53000 nM
COc1ccc(Nc2ccnc3cc(-c4cn[nH]c4)ccc23)cc1Cl	Plasmodium falciparum	parasite growth	D6	drug-resistant strain, blood stage	EC50	250 nM
O=C1Nc2ccccc2C(=O)CCc2ccc(O)cc21	L6	cell growth or viability	–	–	IC50	200000 nM
CN1CCN(S(=O)(=O)c2ccc(-c3ccc4c(Nc5ccc(C(F)(F)F)nc5)ccnc4c3)cc2)CC1	Plasmodium falciparum	parasite growth	D6	drug-resistant strain, blood stage	EC50	160 nM
